# Paper PMC7191562 (ACS Omega, 2020)
# Test system: E. faecalis (MDR 14U0445)
# Assay: MIC antibacterial assay
# Assay type: cell-based
# Settings: Enterococcus faecalis, 16 h
# Summary of the method: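 Clinical isolates grown from single colonies in LB at 37 °C to log phase, then set to 2 × 10⁵ CFU/mL in LB using 1 OD600 = 1 × 10⁹ CFU/mL. Peptide stock was 2 mg/mL in water. A 192 μg/mL peptide solution was twofold serially diluted in LB, then bacteria were added. Plates ran 16 h at 37 °C with A600 read-out, each peptide in triplicate.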
smiles,measurement,value
"CC1(C)S[C@@H]2[C@H](NC(=O)[C@H](N)c3ccccc3)C(=O)N2[C@H]1C(=O)O [Amp, Ampicillin]",MIC,2 mg/L
